Screens as filed in PubChem.
M4 ag – CHRM4 agonism in calcium assay | CHO-K1 hM4/Gqi5, Fluo-8 calcium fluorescence; vehicle 0%, full acetylcholine response 100% | 360,000 tested, 0.14% active | P08173 | activation, % at 3 µM;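 active = activation above the run mean over all test wells plus 3 SD, cut at about 32% in these data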;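 note: peak over basal fluorescence ratio per well then scaled between controls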
M5 PAM – positive allosteric modulators of human muscarinic M5 receptor. P08912. 360,000 tested, 0.3% active. CHO-K1 hM5, Fluo-8 calcium, ACh EC20 PAM; 0% = ACh EC20, 100% = ACh EC100. AID 624038. activation, % at 3 µM;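 active = activation above the run cutoff, the mean activation of all test compounds plus 3 SD, cut at about 18% in these data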
Target sequence (P08912 whole entry, looked up): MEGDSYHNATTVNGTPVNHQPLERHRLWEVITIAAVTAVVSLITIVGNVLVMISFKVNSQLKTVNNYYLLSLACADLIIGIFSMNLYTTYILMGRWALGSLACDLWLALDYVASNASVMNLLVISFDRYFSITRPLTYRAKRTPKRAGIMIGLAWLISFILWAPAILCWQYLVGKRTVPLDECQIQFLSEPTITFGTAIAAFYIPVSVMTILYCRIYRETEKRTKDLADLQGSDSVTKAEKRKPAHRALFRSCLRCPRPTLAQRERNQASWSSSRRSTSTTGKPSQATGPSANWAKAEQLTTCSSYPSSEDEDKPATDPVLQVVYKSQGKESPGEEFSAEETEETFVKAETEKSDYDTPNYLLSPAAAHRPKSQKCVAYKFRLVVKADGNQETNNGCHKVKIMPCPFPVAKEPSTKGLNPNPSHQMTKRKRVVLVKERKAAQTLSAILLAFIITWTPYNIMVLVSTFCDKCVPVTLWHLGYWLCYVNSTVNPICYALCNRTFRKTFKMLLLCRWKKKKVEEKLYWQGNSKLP
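System: CHO-K1 hM5 cells. Reagent: acetylcholine, EC20 level. Compound dosing: single dose, 3 µM nominal final test concentration. Timing: Post-acetylcholine fluorescence recording 140 s. Detection: Fluo-8 calcium fluorescence. Read-out: % activation, ACh-normalized. Benchmarks: ACh EC20 and EC100 wells. Repeats: singlicate, one well per test compound.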
M5 antag – blocks acetylcholine activation of human M5 receptor; CHO-hM5 cells, Fluo-8 calcium fluorescence, ACh EC80; inhibition, % at 3 µM; 360,000 tested, 0.59% active; AID 624040;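 active = inhibition above a per-plate cutoff, the mean of that plate's test compounds plus 3 SD, cut at about 27% in these data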
CHRM4 antagonist – CHRM4 antagonism in calcium assay | P08173 | CHO-hM4 cells, ACh EC80, Fluo-8 calcium fluorescence | inhibition, % at 3 µM | 360,000 tested, 0.73% active;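 active = inhibition above its plate's cutoff, the mean inhibition of sample wells plus 3 SD, cut at about 27% in these data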
CHRM4 PAM – positive allosteric modulators of human muscarinic M4 receptor; P08173; CHO-K1 hM4/Gqi5, Fluo-8 calcium fluorescence, ACh EC20; 0% = ACh EC20, 100% = maximal ACh; activation, % at 3 µM; 360,000 tested, 0.4% active;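 active = activation above its plate's cutoff, the mean activation of sample wells plus 3 SD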
M5 ag – CHRM5 agonism in calcium assay | CHO-K1 hM5 cells, Fluo-8 calcium fluorescence; 0% DMSO wells, 100% maximal acetylcholine response | P08912 | activation, % at 3 µM | AID 624037 | 360,000 tested, 0.19% active;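 active = activation above the run's mean over test compounds plus 3 SD, cut at about 23% in these data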;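 note: signal is peak over basal fluorescence ratio across the kinetic read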
A number is an active result; n = inactive; ! = not confirmed by another sample. In the library only some 1.8% were active in any assay of this set; here they are far more common.

SMILES	M4 ag	M5 PAM	M5 antag	CHRM4 antagonist	CHRM4 PAM	M5 ag
COC(=O)C1=C(c2ccc(F)cc2OCc2ccccc2)C[C@@H]2CC[C@H]1N2C(=O)NCc1ccccc1OC	n	n	n	32.8	n	n
COC1C(C)OC(OC2CC(C)(O)Cc3cc4c(c(O)c32)C(=O)c2c(O)cc3c(c2C4=O)OC2OC3(C)C(O)C(N(C)C)C2O)C(OC)C1(C)OC (stereo unspecified)	n	n	n	n	n	30
Cc1ncc(CN2CCCC(C(=O)c3ccc(C(C)(C)C)cc3)C2)s1 (stereo unspecified)	n	n	29	n	n	n
CCC(=O)C(CCN1CCOCC1)(c1ccccc1)c1ccccc1	n	n	n	n	n	n
CC(=O)Nc1cc([As](=O)(O)O)ccc1O	n	n	n	n	n	26.8
O=C(c1ccc2c(c1)OCO2)C1CCCN(CC2CCCCC2)C1 (stereo unspecified)	n	n	n	41	n	n
CC(=O)c1ccc(NC2=NCCCS2)cc1	n	n	30.8	n	n	n
CCCC(CCC)C(=O)OC[N+](C)(C)CCOC(=O)C(O)(c1ccccc1)C1CCCC1 (stereo unspecified)	n	n	98.9	97.0	n	n
C#CC[N+]1(C)[C@@H]2CC(OC(=O)C(CO)c3ccccc3)C[C@H]1C(O)C2 (stereo partly specified)	n	n	98.2	98.2	n	n
Cc1ccc(CN2CCN(Cc3ccccc3F)CC2)cc1	n	26.0	n	n	n	n
O=C(COc1ccccc1)c1cn(Cc2ccccc2)c2ccccc12	n	n	n	n	n	n
C/C(Cl)=C/CC1(CN2CCCC2=O)C(=O)NC(=O)NC1=O	n	n	n	n	n	n
O=C(O)C(O)(c1ccccc1)C1CCCC1 (stereo unspecified)	n	n	n	n	n	n
COC(=O)C1=C(c2cccc(OCc3ccccc3)c2)C[C@@H]2CC[C@H]1N2C(=O)NCc1ccc(F)cc1	n	n	27.2	n	n	n
Fc1ccc(C(OCCN2CCCC2)c2ccc(F)cc2)cc1	n	n	53.7	30.1	n	n
C[N+]1(C)[C@@H]2CC[C@H]1CC(OC(=O)C(CO)c1ccccc1)C2 (stereo partly specified)	n	n	98.8	99.2	n	n
CN1CN(c2ccccc2)C2(CCN(CCCSc3ccccc3NC(=O)/C=C/c3ccccc3)CC2)C1=O	109.9	n	36.9	58.8	n	67.8
COP(=O)(OC)/C(C=O)=N/Nc1ccc([N+](=O)[O-])cc1	n	n	n	n	n	n
CCOC(=O)C1(CCOc2ccccc2)CCN(Cc2ccc(C)s2)CC1	n	n	n	n	n	n
COCCCN=Cc1c(O)[nH]c(=S)[nH]c1=O	n	n	n	n	n	n
C[N+](C)(C)CC#CCN1CCCC1=O	107.4	n	97.8	95.4	n	99.0
CCc1ccc(-n2c(O)c(/C=N/N3CCCCC3c3cccnc3)c(=O)[nH]c2=O)cc1 (stereo unspecified)	n	19	n	n	n	n
C[N+]1(C)C2CCC1CC(OC(=O)C(CO)c1ccccc1)C2 (stereo unspecified)	n	n	98.7	98.4	n	n
COC(=O)C1=C(c2ccc(-c3ccccc3)c(F)c2)C[C@@H]2CC[C@H]1N2C(=O)NCc1cc(C)oc1C(F)(F)F	n	n	n	n	n	n
CCOC(=O)C1CCCN(c2ccc([N+](=O)[O-])c3nonc23)C1 (stereo unspecified)	314	n	52	53	n	185
SMILES	M4 ag	M5 PAM	M5 antag	CHRM4 antagonist	CHRM4 PAM	M5 ag
C[N+]1(C)C2CCC1CC(OC(=O)c1ccccc1)C2 (stereo unspecified)	n	n	n	n	n	n
Fc1ccc(C(OCCN2CCN(CCCc3ccccc3)CC2)c2ccc(F)cc2)cc1	n	n	n	n	n	n
Cc1ccccc1C(O)(Cc1ccccc1)C1CN2CCC1CC2 (stereo unspecified)	n	n	92.3	76.3	n	n
CC(C)c1onc(C(=O)N2CCC3(CC2)OCCO3)c1[N+](=O)[O-]	n	n	n	n	n	n
O=C(c1ccc(Cl)cc1)C1CCCN(Cc2cccc3cccnc23)C1 (stereo unspecified)	n	n	n	n	n	n
COc1ccc(CN2C(=O)NC(=O)/C(=C/c3ccoc3)C2=O)cc1	n	n	n	n	n	28.6
c1ccc(CCCN2CCN(CCOC(c3ccccc3)c3ccccc3)CC2)cc1	n	n	n	47.4	n	n
CCN1CCC(N(C)C2CCCCC2)CC1	n	n	n	n	n	n
O=C(c1ccc(Cl)cc1)C1CCCN(Cc2cccc3ncccc23)C1 (stereo unspecified)	n	n	34	n	n	n
CC(=O)Nc1cccc([As](=O)(c2cccc(NC(C)=O)c2)c2cccc(NC(C)=O)c2)c1	n	n	n	n	n	n
O=C1CC(N2CCC(n3c(=O)[nH]c4ccccc43)CC2)C(=O)N1Cc1ccccc1 (stereo unspecified)	n	n	n	n	n	n
Fc1ccc(C(OCCN2CCCC2)c2ccc(Br)cc2)cc1 (stereo unspecified)	n	n	37.7	n	n	n
CC(C)[N+](C)(CCC(C(N)=O)(c1ccccc1)c1ccccc1)C(C)C	n	n	99	100	n	n
Cc1[nH]c2ccccc2c1CCN	n	18.8	n	n	n	n
CC(Oc1ccc(-c2ccccc2)cc1)C(=O)O (stereo unspecified)	n	18.2	n	n	n	n
CC1=C(O)C(=O)C=C2C1=CC=C1C2(C)CCC2(C)C3CC(C)(C(=O)O)CCC3(C)CCC12C (stereo unspecified)	n	n	37.1	91.2	n	n
CN(C)[C@@H]1C(=O)C(C(N)=O)=C(O)[C@@]2(O)C(=O)C3=C(O)c4c(O)cccc4[C@@](C)(O)C3[C@H](O)C12 (stereo partly specified)	n	n	n	48.7!	n	n
S=C1NCCN1	n	n	n	30	n	n
O=c1[nH]c(=S)n(-c2ccccc2)c(O)c1/C=N/N1CCCCC1c1cccnc1 (stereo unspecified)	n	n	n	n	n	n
C[N+]1([O-])[C@@H]2CC(OC(=O)[C@H](CO)c3ccccc3)C[C@H]1[C@@H]1O[C@@H]12 (stereo partly specified)	n	n	98.0	99.2	n	n
O=C1CN(O)C(c2ccccc2)=c2cc(Br)ccc2=N1	n	n	n	n	n	n
